CAL PDZ FP-1: CAL PDZ peptide-binding inhibitors, primary screen, biochemical, fluorescence polarization, Cer-tagged CAL PDZ, HTS | inhibition, % at 20 µM | purified CAL PDZ, TMR-peptide fluorescence polarization, 1 h | actives 0.02% (n = 330,000) | Golgi-associated PDZ and coiled-coil motif-containing protein (Homo sapiens), Q9HD26;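 active means highest replicate inhibition of at least 40%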;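 further: plate controls were DMSO neutral control wells for no effect and unlabeled competitor peptide control wells for full effect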
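System: tagged CAL PDZ domain. Schedule: 1 h room-temperature incubation prior to read. Signal: fluorescence polarization (mP). Measure: percent inhibition from loss of millipolarization.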
Rtt109 Vps75: inhibitors of C. albicans Rtt109/Vps75 HAT, primary screen, biochemical, ThioGlo CoA-SH fluorescence, plate reader. purified Rtt109/Vps75, 4 h. inhibition, % at 34.9 µM. actives 0.16% (n = 330,000). AID 540336, 2011. Histone acetyltransferase RTT109 (Candida albicans (strain SC5314 / ATCC MYA-2876)), …;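 active means inhibition of at least 50% in every replicate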
Target sequence (Q5AAJ8 whole entry, looked up): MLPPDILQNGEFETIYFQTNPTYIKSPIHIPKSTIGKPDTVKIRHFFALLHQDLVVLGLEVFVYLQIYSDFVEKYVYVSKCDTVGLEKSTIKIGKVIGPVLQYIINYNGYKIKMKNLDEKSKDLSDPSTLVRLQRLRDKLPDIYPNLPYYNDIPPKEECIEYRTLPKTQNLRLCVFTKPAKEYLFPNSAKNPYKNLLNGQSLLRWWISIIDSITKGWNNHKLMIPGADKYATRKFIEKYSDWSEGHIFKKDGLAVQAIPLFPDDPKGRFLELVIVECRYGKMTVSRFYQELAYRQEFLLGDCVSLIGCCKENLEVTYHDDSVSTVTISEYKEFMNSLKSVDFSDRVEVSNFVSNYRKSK
ALR inh: inhibitors of human ALR sulfhydryl oxidase, primary screen, biochemical, H2O2 detection, HRP-luminol luminescence, single point; purified ALR, DTT oxidation; inhibition, % (concentration not given with the values); actives 3.8% (n = 290,000); AID 485317, 2010;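 active means mean replicate inhibition above about 79%, with every replicate also reaching it, limit read from the data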
Target sequence (P55789 whole entry, looked up): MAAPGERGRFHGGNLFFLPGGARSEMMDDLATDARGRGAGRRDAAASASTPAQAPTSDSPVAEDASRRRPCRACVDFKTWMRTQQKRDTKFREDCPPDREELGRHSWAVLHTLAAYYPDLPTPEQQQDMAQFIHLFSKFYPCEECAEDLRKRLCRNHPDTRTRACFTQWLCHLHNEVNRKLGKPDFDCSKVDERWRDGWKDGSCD
CAL PDZ FP-2: untagged CAL PDZ binding inhibitors, primary screen, biochemical, fluorescence polarization, HTS. purified CAL PDZ, TMR-peptide fluorescence polarization, 1 h. inhibition, % at 24.9 µM. actives 0.92% (n = 300,000);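 active means mean inhibition of at least 30% with at least half of replicates also reaching 30%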;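 further: 0% = DMSO neutral control and 100% = excess unlabeled competitor peptide PRC23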
Dyrk1A ADPGlo: rat Dyrk1A kinase inhibitors, primary screen, biochemical, single point, plate reader | Dual specificity tyrosine-phosphorylation-regulated kinase 1A (Rattus norvegicus), Q63470 | ADP-Glo luminescence, NFATc1 peptide | inhibition, % at 12.5 µM | actives 0.43% (n = 310,000) | AID 504441, 2011; in the data active means inhibition above about 50%;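 further: plate controls were vehicle with enzyme for no effect and no enzyme for full effect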
* = called active by the depositor; i = inactive; nt = not tested or not shown. The list is not random: actives were taken first. Their share in the collection is about 4.3%.

SMILES | CAL PDZ FP-1 | Rtt109 Vps75 | ALR inh | CAL PDZ FP-2 | Dyrk1A ADPGlo
CCNC(=O)CCS(=O)(=O)c1ccc2ccccc2c1 | -0.5 | 3.8 | 98.6* | 0.8 | 4.2
COc1ccc(OC)c(-c2csc(NC(=O)c3ccc4c(c3)OCO4)n2)c1 | 0.9 | -5.2 | 2.2 | 79.6* | -2.9
CCN1CCN(C(=O)c2ccccc2Nc2ccc(SC(F)F)cc2)CC1 | -2.9 | nt | 90.4* | 0.4 | -1.3
Cc1onc(-c2ccccc2Cl)c1C(=O)N1CCC(Cc2ccccc2)CC1 | -3.0 | 25.6 | -6.1 | -1.3 | 0.7
CCN(CC)c1ccc(N=C2C(=O)Nc3ccccc32)cc1 | 0.6 | -4.1 | 94.0* | -4.6 | 2.4
COc1ccc(CNC(=O)CS(=O)(=O)Cc2nc(-c3ccc(OC)cc3)oc2C)cc1 | -2.7 | -2.0 | -7.8 | -1.6 | 2.9
Cc1cccc(N2CCN(C(=O)c3ccc4ccccc4c3)CC2C)c1 (stereo not drawn) | -0.9 | -4.0 | 12.2 | -3.8 | -0.5
Cc1ccc2nc3c(c(Nc4ccc5c(c4)OCCO5)c2c1)CCC3 | -0.6 | -4.9 | 97.6* | -3.3 | 0.6
CC1CCC(N(CCCN)Cc2ccco2)CC1C (stereo not drawn) | 1.1 | -2.8 | -0.1 | -2.7 | -4.1
COc1cccc(-c2nc(-c3ccccc3)c(-c3ccccc3)[nH]2)c1OCC(=O)O | 0.0 | -3.9 | 4.6 | -2.2 | -0.1
Nc1ccc2oc(=O)c(-c3ccccc3)cc2c1 | -0.3 | -13.6 | 97.8* | -4.8 | -2.3
Cc1cc(C)nc(-n2nc(C)cc2Nc2ccccc2)n1 | 0.7 | 12.6 | 98.3* | -4.0 | nt
O=C(CC1N=C(Cc2ccccc2)NNC1=O)N/N=C/c1ccc([N+](=O)[O-])cc1 (stereo not drawn) | 14.4 | -0.1 | -2.8 | 6.3 | nt
Nc1ccc(N2CCN(CCCCN3C(=O)C4CCCN4C3=O)CC2)cc1 (stereo not drawn) | 0.0 | 38.9 | 99.2* | -0.2 | -2.5
CCC(C)NC(=O)CC(c1ccccc1)c1cc(C)ccc1O (stereo not drawn) | -0.7 | -5.9 | 17.7 | 33.9* | -3.7
COc1ccc(-c2nc(CS(=O)CC(=O)NC3CCCC3)c(C)o2)cc1OC (stereo not drawn) | -0.6 | -21.5 | 99.2* | nt | 0.1
COc1cc(-c2nc3cnccn3c2NC(C)(C)CC(C)(C)C)ccc1O | -0.4 | -0.7 | 99.2* | nt | 33.4
NNC(=O)/C=C/c1ccc(Cl)cc1Cl | -2.4 | 7.2 | 98.0* | 0.1 | 5.2
Cc1ccc(S(=O)(=O)N2CCOCC2)cc1C(=O)N1CCN(S(=O)(=O)c2ccccc2F)CC1 | -0.7 | 5.1 | nt | nt | -3.5
Cc1noc(C)c1COc1ccc(C(=O)NNC(=O)c2ccccc2O)cc1 | -2.2 | -7.4 | -4.7 | -0.8 | 3.0
CCOC(=O)c1cc2c(ccc3nc(C)c(C)c32)[nH]c1C | -1.2 | -6.3 | -12.8 | 2.5 | 1.8
O=C(c1ccccc1F)N1CCN=C1SCc1cccnc1 | -0.4 | -15.4 | 99.8* | nt | -4.8
Cc1ccc(NC(=O)C2CCN(c3ncnc4c3nc3n4CCCCC3)CC2)nc1 | -1.1 | -11.9 | -1.4 | 0.6 | -0.9
CCOC(=O)c1ccc(NC(=S)NNC(=O)c2cc(-c3cccnc3)nc3ccccc23)cc1 | -1.6 | 23.9 | 15.3 | 48.9* | 17.6
COc1ccc(N2CCN(CCNS(=O)(=O)c3cccc4nsnc34)CC2)cc1 | -0.1 | 22.0 | nt | -3.0 | -1.8
SMILES | CAL PDZ FP-1 | Rtt109 Vps75 | ALR inh | CAL PDZ FP-2 | Dyrk1A ADPGlo
CN(C)c1ccc(/C=N/Nc2cccc(C(=O)O)c2)cc1 | 1.5 | 4.2 | 98.6* | -3.5 | 0.9
Cc1ccc(-c2csc(N(C)C(=O)c3c(C)nn(-c4ccccc4)c3Cl)n2)cc1 | 0.7 | -9.0 | 0.6 | 0.2 | -5.7
O=C(O)CCN(Cc1ccccc1)S(=O)(=O)c1ccccc1Cl | -1.7 | 0.9 | nt | 52.3* | nt
COc1ccc(-c2oc3cc(OC)c(O)c(OC)c3c(=O)c2OC)cc1O | -1.3 | -14.1 | 100.0* | -8.1 | 28.3
O=C(O)c1[nH]c2ccccc2c1C(c1ccccc1)c1c(C(=O)O)[nH]c2ccccc12 | 44.9* | 13.2 | nt | 56.4* | -10.5
CCCCNC(=O)Nc1ccccc1Br | -0.7 | -3.6 | -1.9 | 1.3 | -2.0
O=C(CCN1CCN(c2ccccc2)CC1)NNC(=O)c1cccc2ccccc12 | 0.3 | -3.6 | 99.0* | -2.8 | -3.4
Cc1ccc(S(=O)(=O)NCC(=O)OCC(=O)NC(=O)NC2CCCC2)cc1 | 0.8 | nt | -3.1 | 72.5* | 5.4
Cc1ccccc1CSc1nnc(C)c(=O)[nH]1 | -0.7 | 1.3 | 90.8* | -13.5 | -0.3
NC(CSS(=O)(=O)O)=NCCC12CC3CC(CC(O)(C3)C1)C2 | -0.5 | -338.4 | 84.8* | 0.5 | 5.3
COc1cc(C(=S)N2CCCCC2)ccc1O | -0.8 | -0.2 | 82.1* | -3.9 | 3.1
CCOc1cc(/C=C2\SC(=O)N=C2N)ccc1O | 1.6 | 12.6 | nt | 2.7 | 7.9
O=c1c(-c2ccc(O)cc2)coc2c(C3O[C@H](CO)[C@@H](O)[C@H](O)[C@H]3O)c(O)ccc12 (stereo partly drawn) | -1.0 | -2.7 | 99.0* | nt | nt
NC(=O)c1cc(N)ccc1N1CCCC1 | 2.8 | -2.3 | 82.8* | -1.6 | -0.9
Cc1cc(C(=O)NNC(=O)CCN2CCN(c3ccccc3)CC2)c2ccccc2n1 | 0.5 | -5.4 | 98.2* | nt | 4.2
O=C(CSc1nc2cc(Cl)ccc2s1)Nc1cccc(S(=O)(=O)N2CCOCC2)c1 | -4.4 | 0.7 | nt | 0.1 | -4.4
N#C/C(=C\c1ccccc1OCC(=O)O)c1nc2ccccc2[nH]1 | -0.5 | -3.1 | 98.0* | 0.7 | 11.1
Cc1ncc([N+](=O)[O-])n1CC(=O)Nc1cccc(C(F)(F)F)c1 | 0.1 | 0.6 | -1.7 | -6.0 | nt
O=C(O)/C=C/C(=O)Nc1ccc(Cc2ccc(NC(=O)/C=C/C(=O)O)cc2)cc1 | -0.6 | 9.7 | 99.2* | -1.1 | -2.1
Cc1cc(=O)[nH]c(Nc2ccc(N(C)C)cc2)n1 | 0.0 | -15.6 | 98.7* | nt | 14.9
Cc1c(NC(C)C)c(=O)n(-c2ccccc2)n1C | 0.4 | 3.9 | 96.9* | -0.7 | 7.8
CCN(CCNC(=O)C1CCCN(Cc2nc(-c3ccc(OC)cc3)oc2C)C1)c1ccccc1 (stereo not drawn) | -0.7 | 20.1 | 96.5* | -0.7 | -3.3
CCCCn1c(SCC(=O)N(C)C2CCS(=O)(=O)C2)nc2cc(S(N)(=O)=O)ccc21 (stereo not drawn) | 0.1 | -9.8 | -1.1 | 52.5* | -3.1
O=C(CSc1nccc(=O)[nH]1)Nc1ccc(F)c(Cl)c1 | -2.6 | 1.3 | 99.5* | 1.5 | 12.9
C#CCCOC(=O)N1C2=NC(C(=O)OC)=C(C(=O)OC)[C@@H]3Nc4ccccc4[C@]23C[C@H]1C(=O)OC | -1.7 | -0.5 | -8.3 | 0.2 | 4.8
